# The full list was thinned out, with hits kept by preference.
# T cruzi inh = blocks replication of Trypanosoma cruzi | 300,000 tested, 1.4% active | T. cruzi beta-gal in NIH3T3, luminescence, 90 h | inhibition, % (concentration not given with the values);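 active = mean inhibition across valid replicates above about 55%, limit read from the data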;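 note: signal also drops with host cell toxicity which is not excluded here; 0% = plate median of DMSO wells and 100% = zero luminescence signal; higher percent means less beta-gal luminescence so fewer parasites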
#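 Incubation – ≥90 h infection period, 3 h prior cell attachment · System – NIH/3T3 fibroblasts plus reporter T. cruzi · Doses – compound pinned at 50 nL/well, DMSO · Read-out basis – percent inhibition of parasite-derived β-gal signal · Signal – luminescent β-galactosidase signal after 60 min lysis · Also added – 5000 T. cruzi trypomastigotes/well · Medium – Low-serum DMEM with 2% FBS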
# Lmaj promast = Leishmania major promastigote growth inhibition; AID 1063; Leishmania major promastigotes, resazurin fluorescence viability; 200,000 tested, 9% active; inhibition, % at 10 µM; in the data active = inhibition above about 50%;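 note: promastigotes grown with compound for 44 hours at 28 °C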
# Dynein cargo inh = blocks dynein driven cargo transport along microtubules. 3617.4 mouse cells, GR-EGFP nuclear translocation imaging; test concentration mostly 20 µM; stimulated with dexamethasone, 1 µM; stronger effect = lower value. z-score, hits read low. 220,000 tested, 0.47% active. AID 1381;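 active = plate z-score of nuclear minus cytoplasmic receptor signal below a set negative limit, without overly bright fluorescence or cell loss, cut at about -3.5 in these data, passing the limit was not always enough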;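 note: z-score of nuclear minus cytoplasmic ring GR-EGFP intensity difference per well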
#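 Buffer or medium: Induction medium lacking tetracycline, stripped serum | Also added: Dexamethasone agonist, 1.0 µM final, for 30 min | Timing: 48 h induction, 1 h compound, 30 min dex at 37 °C | Detection: Formaldehyde fixation, Hoechst nuclear stain, 10x automated fluorescence imaging | Measure: Nuclear versus cytoplasmic GR-EGFP signal, averaged per well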
# CHOP inhibitor = CHOP inhibition in unfolded protein response | CHO-K1 CHOP-promoter luciferase, tunicamycin-induced, 15-18 h | inhibition, % at 10 µM | 220,000 tested, 3.8% active | AID 2732;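 active = compounds that reduced the stress-induced luciferase reporter signal by more than about 70% of percent inhibition, limit read from the data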;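 note: 0% = tunicamycin plus vehicle and 100% = wells without tunicamycin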
# XBP1 UPR activ = adaptive UPR (XBP1) activation; CHO-XBP1 luciferase reporter, IRE1-XBP1 UPR activation, luminescence; percent of tunicamycin response, DMSO as zero; activation, % at 20 µM; 330,000 tested, 0.33% active; AID 463104;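 active = versus positive control, 20 µM dose yields 30% or more activation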;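 note: 100% = tunicamycin at 10 µg/mL and 0% = DMSO only wells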
#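 Material: CHO cell line with stable XBP1 luciferase reporter; buffer or medium: F12 medium containing 10% fetal bovine serum; compound: single point, 20 µM final compound, 1% DMSO; incubation: 6 h treatment, 37 °C; measured by: glow luminescence from Steady-Glo reagent; evaluation: activation, % of tunicamycin; control set: tunicamycin high, DMSO low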
# UPR CHOP act = activators of apoptotic arm of unfolded protein response (CHOP); CHO-CHOP luciferase reporter, UPR activation, luminescence; percent of tunicamycin response over DMSO baseline; activation, % at 10 µM; 330,000 tested, 0.34% active; AID 449763;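 active = at 10 µM dose, activation of 40% or more, normalized to positive control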;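 note: 100% = tunicamycin at 10 µg/mL and 0% = DMSO alone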
#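 Test system: CHO-CHOP cells, stable luciferase reporter of PERK-eIF2a-CHOP signalling | Quantity: 500 CHO-CHOP cells per well | Buffer or medium: F12 plus 10% serum | Compound dosing: 10 µM single point, 0.5% DMSO | Schedule: 6 h compound treatment, 37 °C | Signal: Luciferase luminescence | Control set: Tunicamycin high control, DMSO low control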
# UPR XBP1 confirm = adaptive UPR (XBP1) activation, confirmed; activation, % at 20 µM; AID 485299; CHO-XBP1 IRE1-XBP1 luciferase reporter, luminescence; 1,000 tested, 63% active; shares compounds with XBP1 UPR activ;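 active = reporter signal at least 30% of the positive control's activation in two or more of four replicate wells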;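 note: plate controls were DMSO negative control for no effect and tunicamycin 10 µg/mL positive control for full effect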
# Starred values were filed as active, the others as inactive; / = no result shown.
SMILES,T cruzi inh,Lmaj promast,Dynein cargo inh,CHOP inhibitor,XBP1 UPR activ,UPR CHOP act,UPR XBP1 confirm
COc1cccc2cc(C(=O)Nc3cc(C)cc(C)c3)/c(=N/NS(=O)(=O)c3ccccc3)oc12,-0.9,/,/,/,240.2*,1.0,4.3
Cc1ccc(C)c(N2CCN(C(=O)c3cc(S(=O)(=O)N4CCOCC4)ccc3F)CC2)c1,12.3,-2.6,-0.561,38.6,33.2*,-0.5,0.3
COc1cc2nc(SCC(=O)NCc3ccco3)n(Cc3ccc(Cl)cc3)c(=O)c2cc1OC,-12.1,-3.5,-1.16,88.7*,34.6*,17.7,0.9
O=C(Cn1cnc2cc([N+](=O)[O-])ccc2c1=O)Nc1cccc2ccccc12,42.6,/,2.57,-5.5,-1.5,-1.6,/
CSC1=NC(C)(C)C=C(/C=C/c2ccc(Cl)cc2)N1,9.9,100.4*,-2.44,-21.7,34.6*,7.7,45.4*
NC(=O)c1cc(S(=O)(=O)N2CCc3ccccc3C2)cs1,1.7,/,/,/,-2.0,2.1,/
CC(C)(C)C(=O)NC(=S)NNC(=O)c1sc2ccccc2c1Cl,42.7,23.8,-0.00572,110.1*,34.5*,19.6,31.1*
CCOC(=O)CC(=O)CSc1nc(-c2ccc3c(c2)OCO3)cc(C(F)(F)F)c1C#N,-12.8,-4.2,-0.62,8.7,37.6*,-2.1,11.2
CCOC(=O)c1ccc(N2Cc3ccccc3C2=NC(=O)c2cccc([N+](=O)[O-])c2)cc1,11.3,/,/,/,56.1*,16.4,5.3
Cc1ccc(S(=O)(=O)Cc2cc(F)c([N+](=O)[O-])cc2[N+](=O)[O-])cc1,-0.4,/,/,/,32.6*,10.0,40.7*
CCOC(=O)C1=C(C)n2c(s/c(=C/c3cccc([N+](=O)[O-])c3)c2=O)=NC1c1ccc(O)c(OC)c1 (stereo unspecified),69.9*,99.9*,-1.77,30.2,44.6*,38.2,86.5*
COc1ccc(Cl)cc1NC(=O)CN1CCN(S(=O)(=O)N2CCCCC2)CC1,9.5,/,/,/,3.4,1.6,/
O=C(Nc1ccccc1)/C(=C/c1ccc(O)cc1)NC(=O)c1ccco1,12.8,/,/,/,0.2,1.7,/
CCOC(=O)c1c(-c2ccc(C)o2)csc1NC(=O)COC(=O)c1ccc(NC(N)=O)cc1,-1.0,-7.4,-0.557,48.7,33.3*,8.9,54.9*
CC1CCN(Cc2c(C(=O)N/N=C/c3ccc(C(F)(F)F)cc3)nnn2-c2nonc2N)CC1,10.3,/,/,/,30.2*,3.6,39.9*
Cc1ccc(C(=O)CCc2ccc(N)cc2)cc1,11.3,/,/,/,5.3,3.9,/
CCn1nnc(NC(=S)NC(=O)c2ccc(-c3cccc(Cl)c3)o2)n1,-5.9,/,0.199,-11.1,7.0,1.5,/
CCCCCC1CCC(c2ccc(/C(N)=N/O)cc2)CC1 (stereo unspecified),12.9,/,0.579,17.9,31.6*,2.1,2.9
O=C(C[n+]1ccc(-c2cc(C(=O)Nc3cccc(C(F)(F)F)c3)c3ccccc3n2)cc1)c1cccc([N+](=O)[O-])c1,19.4,33.5,1.79,81.5*,105.9*,11.0,91.0*
CN(C)c1ccc(/C=N/NC(=O)c2ccc(NC(=O)c3ccccc3)cc2)cc1,1.4,/,-1.47,50.2,189.1*,5.0,82.8*
CCCCC1CCC(C(=O)N(CC(C)C)c2c(N)n(CCCC)c(=O)[nH]c2=O)CC1 (stereo unspecified),-2.4,/,/,/,39.2*,32.0,37.9*
CCOC(=O)c1nnc(-c2ccc(C)cc2)nc1Sc1ccccc1Cl,9.5,38.9,0.00787,53.7,33.0*,24.9,47.9*
CC1CN(c2ccc([N+](=O)[O-])c(NCCOc3ccccc3)c2)CC(C)N1 (stereo unspecified),41.8,/,/,/,-1.4,-1.1,/
CSc1nc(N)n2nc(-c3ccccc3)cc2n1,5.8,/,-0.462,2.4,6.7,5.0,/
Cc1ccc(Nc2nc(N)nc(CN3CCN(Cc4ccc5c(c4)OCO5)CC3)n2)cc1C,19.0,34.1,-0.646,56.5,/,/,/
SMILES,T cruzi inh,Lmaj promast,Dynein cargo inh,CHOP inhibitor,XBP1 UPR activ,UPR CHOP act,UPR XBP1 confirm
C[C@@H]1C[C@H]2[C@@H]3CCC4=CC(=O)C=C[C@]4(C)[C@@]3(Cl)[C@@H](O)C[C@]2(C)[C@@]1(OC(=O)c1ccco1)C(=O)CCl,/,/,/,/,78.6*,5.5,58.2*
Cc1cccc(N2C(=O)CS/C2=N\NC(=O)c2ccc(Br)cc2)c1C,4.0,5.2,-0.903,11.7,-1.9,0.4,/
CCCCN(C(=O)c1cc2c(s1)CCC2)c1c(N)n(CCCC)c(=O)[nH]c1=O,-2.5,/,/,/,-1.2,4.5,/
Cc1ccc(C)c(S(=O)(=O)NCC(=O)Nc2sc3c(c2C(N)=O)CCC(C)C3)c1 (stereo unspecified),/,-7.4,-0.885,-31.3,31.7*,9.0,24.4
O=S(=O)(c1ccccc1)N1CCN(C2CCCCCCC2)CC1,13.2,45.5,2.47,36.7,1.3,0.6,/
O=C(Nc1ccc2c(c1)OCO2)c1cc(-c2ccc(O)cc2)on1,54.9*,/,/,/,35.6*,4.8,10.5
Cc1ccc2c(c1)C(c1ccc(N3CCOCC3)cc1)=NNC(c1cccs1)=N2,44.1,85.9*,-0.00187,-12.1,62.0*,-1.9,57.0*
C/C(Cl)=C\Cn1c(O)c(N=NC(N)=S)c2cc(Br)ccc21,76.7*,36.6,-0.204,-112.7,84.0*,4.9,119.6*
Cn1nnnc1Sc1ncnc2scc(-c3ccc(Cl)cc3)c12,/,/,/,/,45.9*,1.2,112.7*
COc1ccc(OC)c(S(=O)(=O)Nc2cc3c4c(c2)C(C)C(=O)N4CCC3)c1 (stereo unspecified),-6.0,/,/,/,-3.3,1.2,/
Cc1ccccc1OCCNC(=O)CSc1ccc(C(F)(F)F)cc1[N+](=O)[O-],-5.5,-3.2,-0.181,51.9,-2.4,-0.3,/
O=C(O)c1ccc2c(c1)C(=O)N(c1ccc(C(=O)OCC(=O)c3ccccc3)cc1)C2=O,-5.4,/,/,/,-0.6,0.3,/
O=C(COC(=O)CCN1C(=O)C2CC=CCC2C1=O)Nc1ccc([N+](=O)[O-])cc1 (stereo unspecified),/,/,/,/,0.3,1.5,/
Cn1c(-c2ccccc2)c(CCO)c2ccccc21,-4.1,35.3,0.824,23.7,1.6,-1.8,/
COc1ccc(NS(=O)(=O)N2CCOCC2)cc1,-18.0,/,/,/,-3.9,0.8,/
COc1cccc(CN2CCNC(=O)C2CC(=O)NCCCC2CCCC2)c1OC (stereo unspecified),-10.4,/,/,/,-9.1,0.2,/
Cn1c(C2CCCCC2)nc2ccccc21,-8.9,/,/,/,-1.7,2.1,/
C=CCN1C(=O)/C(=C2/Sc3ccc(OC)cc3N2C)SC1=Nc1cccc(O)c1,-2.7,12.6,1.41,-2.5,47.9*,17.5,81.0*
Cc1ccc2c(c1)c(N=NC(N)=S)c(O)n2Cc1ccccc1,13.6,43.6,0.43,1.0,33.2*,8.7,40.5*
